# UPR XBP1 act: activators of adaptive XBP1 UPR arm, primary screen, cell-based, CHO-XBP1 luciferase reporter, luminescence, uHTS; IRE1-XBP1 UPR activation; percent of tunicamycin response, DMSO as zero; activation, % at 20 µM; hit rate 0.33% among 330,000; AID 463104, 2010;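 active means versus positive control, 20 µM dose yields 30% or more activation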;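 further: 100% = tunicamycin at 10 µg/mL and 0% = DMSO only wells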
#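 Material: CHO-XBP1 cells stably carrying IRE1-XBP1-driven luciferase reporter / Amount: 1000 cells per well / Compound: 20 µM, 1% DMSO / Times: 6 h treatment, 37 °C / Detection: luciferase luminescence / Measure: % activation of reporter signal versus tunicamycin and DMSO controls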
# B2AR ag: beta2AR agonists driving receptor internalization, primary screen, cell-based, FAP fluorogen, flow cytometry. response, % (concentration not given with the values). hit rate 0.43% among 340,000. Am2.2-beta2AR cells. Beta-2 adrenergic receptor (Homo sapiens), P07550. AID 504454, 2011;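 active means response above a set limit, near 3 SD of response in nonfluorescent compounds, cut at about 42% in these data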
# Target sequence (P07550 whole entry, looked up): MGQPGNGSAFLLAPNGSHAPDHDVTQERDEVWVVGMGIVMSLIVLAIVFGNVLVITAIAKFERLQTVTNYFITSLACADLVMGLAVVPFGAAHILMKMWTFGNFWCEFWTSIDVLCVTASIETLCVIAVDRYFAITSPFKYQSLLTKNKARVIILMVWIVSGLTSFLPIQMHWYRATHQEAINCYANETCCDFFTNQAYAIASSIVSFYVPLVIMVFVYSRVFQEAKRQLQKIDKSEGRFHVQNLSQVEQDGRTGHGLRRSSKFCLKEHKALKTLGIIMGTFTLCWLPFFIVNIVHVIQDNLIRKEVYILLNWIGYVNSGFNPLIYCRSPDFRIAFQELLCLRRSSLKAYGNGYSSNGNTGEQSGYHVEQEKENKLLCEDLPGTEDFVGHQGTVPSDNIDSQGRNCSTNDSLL
# CHOP UPR activ: activators of apoptotic CHOP UPR arm, primary screen, cell-based, CHO-CHOP luciferase reporter, luminescence, uHTS; hit rate 0.34% among 330,000; AID 449763, 2010; activation, % at 10 µM; UPR activation; percent of tunicamycin response over DMSO baseline;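 active means at 10 µM dose, activation of 40% or more, normalized to positive control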;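 further: 100% = tunicamycin at 10 µg/mL and 0% = DMSO alone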
#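 Assay system: CHO-CHOP cells, stable luciferase reporter of PERK-eIF2a-CHOP signalling / Buffer or medium: F12 plus 10% serum / Compound dosing: one dose, 10 µM in 0.5% DMSO / Times: 6 h compound treatment, 37 °C / Technique: luciferase luminescence / Read-out: % reporter activation, DMSO baseline versus tunicamycin full activation / Benchmarks: tunicamycin and DMSO controls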
# T cell modulator: modulators of CD8 T cell-vesicle binding, primary screen, mouse 2C CD8+ T cells, flow cytometry; 2C CD8+ T cell-vesicle binding; hits give low values; response (vesicle binding), % at 7 µM; hit rate 0.068% among 330,000; AID 2052, 2009;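 active means response, share of CD8 T cells binding vesicles, and their 90th percentile fluorescence all below set limits, cut at about 80% in these data, passing the limit was not always enough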;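 further: values below 100% mean blocked vesicle binding to the CD8+ T cells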
#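 Incubation: binding step 1.5 h, 37 °C, antibody labelling 20 min, ice; system: murine 2C transgenic CD8+ T lymphocytes; technique: cytometric PE anti-B7-1 and Alexa647 anti-CD8 signals after 1% paraformaldehyde fixation; also added: QL9-charged Drosophila Ld/ICAM-1/B7-1 vesicles; control set: naked versus QL9-loaded vesicles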
# UPR CHOP confirm: activators of apoptotic CHOP UPR arm, confirmation, cell-based, CHO-CHOP luciferase reporter, single concentration; shares compounds with CHOP UPR activ; CHO-CHOP cells, CHOP-luciferase reporter luminescence; percent of tunicamycin response, DMSO as zero; activation, % at 10 µM; hit rate 64% among 1,000; in the data active means activation above about 33%;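 further: 0% = DMSO wells and 100% = tunicamycin 10 µg/mL wells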
# XBP1 UPR conf: IRE1-XBP1 UPR arm activators, confirmation, cell-based, CHO-XBP1 luciferase reporter, luminescence, single concentration; activation, % at 20 µM; hit rate 63% among 1,000; shares compounds with UPR XBP1 act;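 active means reporter signal at least 30% of the positive control's activation in two or more of four replicate wells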;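 further: plate controls were DMSO negative control for no effect and tunicamycin 10 µg/mL positive control for full effect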
# Starred values were filed as active, the others as inactive; i = inactive; . = no result given. In the library only some 1% were active in any assay of this set; here they are far more common.
SMILES,UPR XBP1 act,B2AR ag,CHOP UPR activ,T cell modulator,UPR CHOP confirm,XBP1 UPR conf
O=C(COC(=O)c1cnccn1)Nc1ccccc1-c1ccccc1,-1.2,-4.4,-0.5,249.0,.,.
COc1cc(C(=O)Nc2nc(-c3ccc(Cl)cc3)c(C)s2)ccc1OCC(=O)Nc1ccc(F)cc1,99.3*,-1.3,126.7*,148.7,70.5*,109.4*
O=C(CN1CCN(Cc2ccc3c(c2)OCO3)CC1)N1CCc2[nH]c3ccc(F)cc3c2C1,0.7,-9.9,-0.5,711.8,.,.
CC(Oc1ccccc1)C(=O)Nc1ccccc1F (stereo unspecified),-3.1,0.5,2.2,231.5,.,.
CCOc1ccc(NC(=S)NC(=O)/C=C/c2ccc(OC)c(OC)c2)c([N+](=O)[O-])c1,167.7*,.,60.6*,151.5,48.9*,251.1*
CCOc1ccc(NC(=S)NCCCN2CCN(c3ccc(OC)cc3)CC2)cc1,-0.6,-1.8,0.2,389.4,.,.
O=C(C1CCCN1S(=O)(=O)c1ccc(Cl)cc1)N1CCN(c2ccccc2)CC1 (stereo unspecified),-4.2,-3.3,-1.0,209.9,.,.
CC1CCN(Cc2c(C(=O)N/N=C/c3cc(Br)ccc3O)nnn2-c2nonc2N)CC1,0.6,2.3,-2.5,154.3,.,.
CCn1cc(C(=O)NC(=S)Nc2sc3c(c2C(=O)OC)CCCCCC3)cn1,60.1*,6.6,70.6*,222.0,35.2*,56.9*
CC(Sc1nc(-c2ccccc2)cc(C(F)(F)F)n1)C(=O)Nc1sc2c(c1C#N)CCC2 (stereo unspecified),0.9,-23.3,1.2,188.8,.,.
Cn1c2ccccc2c2cc(/C=N/NC(=O)c3cc(O)ccc3O)ccc21,33.4*,7.5,168.8*,412.8,84.1*,87.2*
CCOc1ccc(-c2nnc(SCC(=O)Nc3ccc4c(c3)c3ccccc3n4CC)n2N)cc1,215.5*,5.6,115.7*,732.9,46.5*,191.4*
COc1ccc2c(c1)[C@H]1[C@H](CO2)[C@H](c2ccccc2)[C@]2(C)C(=O)Nc3ccc(Cl)cc3C(=O)N12,.,2.2,.,.,.,.
COc1cccc(NC(=O)CN(C)C(=O)CSc2ccc3c(c2)OCCO3)c1,-0.6,6.2,0.8,169.9,.,.
COC(C(=O)N1CCC(CCC(=O)Nc2ccccc2)CC1)c1ccccc1 (stereo unspecified),-0.4,10.3,4.2,0.0,.,.
COc1ccc(Cl)cc1NC(=O)COC(=O)C1COc2ccccc2O1 (stereo unspecified),-0.5,6.0,0.2,143.8,.,.
Cc1ccc2sc(-c3ccc(NC(=O)c4cc(-n5cnnc5)ccc4Cl)cc3)nc2c1,69.4*,20.7,85.3*,397.7,18.9,20.3
CC1=C(CC/C(C)=N/NC(N)=S)C(C)(C)CCC1,57.6*,4.0,150.7*,273.1,47.5*,54.7*
Cc1ccc2nc(-c3ccc(NC(=S)NC4CC(C)(C)NC(C)(C)C4)cc3)sc2c1,48.8*,13.0,60.3*,506.6,62.6*,60.8*
Cn1c(=O)c2c(SCC(=O)Nc3cccc(F)c3)nc(-c3ccco3)nc2n(C)c1=O,481.2*,-0.8,157.5*,i,-0.5,4.2
O=C(N/N=C/c1ccc(O)c(O)c1)c1ccc(CSc2cccc3cccnc23)cc1,50.8*,1.6,106.2*,398.0,23.4,54.4*
Cc1cc(NC(=O)c2cc(-c3ccccn3)nc3ccc(Br)cc23)no1,34.1*,16.5,58.4*,449.4,61.2*,32.6*
N#C/C(C(=O)NCc1ccccc1)=C1/N=C(NC(=O)c2ccco2)c2ccccc21,3.1,6.8,-0.4,281.3,.,.
COc1ccc(/C=C/C(=O)NC(=S)N2CCSCC2)cc1,-2.4,1.1,1.9,135.5,.,.
Cc1[nH]c2ccccc2c1CN1CCC(Cc2ccccc2)CC1,33.2*,28.1,45.9*,i,46.8*,20.7
SMILES,UPR XBP1 act,B2AR ag,CHOP UPR activ,T cell modulator,UPR CHOP confirm,XBP1 UPR conf
Cc1ccc(S(=O)(=O)N/N=C/c2ccc(OC3CSC3)cc2)cc1,-2.8,-4.6,-0.2,276.6,.,.
COc1cc(/C=C(/C#N)c2nc3ccccc3[nH]2)ccc1OCC(=O)Nc1ccccc1C,115.8*,3.2,299.4*,0.0,38.0*,78.7*
Cc1ccc(C(C)C)c(OCc2ccc(C(=O)N/N=C/c3ccc(O)c(O)c3)cc2)c1,85.9*,12.1,102.2*,301.1,56.9*,54.4*
CC(Oc1ccc(Cl)cc1)C(=O)Nc1cccc(S(=O)(=O)N2CCOCC2)c1 (stereo unspecified),-4.2,-8.8,-0.8,126.2,.,.
COc1ccc(-c2cc(-c3cccs3)c(C#N)c(SCC(=O)NCc3ccco3)n2)cc1,5.5,-2.5,3.3,292.8,.,.
CCc1nc(N=Nc2c(O)[nH]c3ccccc23)c2c3c(sc2n1)CCC3,34.9*,10.6,94.4*,156.9,75.9*,167.8*
O=C1c2ccccc2-n2c1nc1ccccc1c2=O,34.2*,-3.9,77.3*,234.1,29.2,25.6
COCc1cc(C)nc(OCC(=O)N/N=C/c2ccc(-c3cc([N+](=O)[O-])ccc3Cl)o2)c1C#N,342.1*,-3.8,53.1*,544.6,70.5*,276.9*
CCOC(=O)c1[nH]c2ccc(Cl)cc2c1NC(=O)/C=C/c1ccc2c(c1)OCO2,168.2*,-5.3,53.6*,310.7,19.5,138.2*
Cn1c(COc2ccccc2)nnc1SCC(=O)Nc1ccc(N2CCOCC2)c(Cl)c1,-0.9,2.2,1.1,.,.,.
CCOC(=O)c1nnc(-c2cccs2)nc1Oc1ccc(Cl)cc1,11.1,11.5,2.8,524.6,.,.
Oc1ccc(CN2CCC(Cc3ccccc3)CC2)c2cccnc12,39.2*,.,384.6*,.,254.4*,30.7*
COc1cc(OC)c(C(=O)OCC(=O)Nc2ccc(S(=O)(=O)N3CCOCC3)cc2)cc1OC,5.1,6.5,0.1,416.4,.,.
Cc1ccccc1CN1CCC(Oc2ccc(C(=O)N3CCCC3)cc2)CC1,1.4,5.0,0.3,343.2,.,.
COc1cccc(-n2c(SCC(=O)N3CCc4ccccc43)nnc2-c2c[nH]c3ccccc23)c1,336.3*,-7.5,102.2*,274.4,43.0*,229.4*
COc1ccc(CNC(=O)CSc2nc(-c3ccccc3)cc(-c3cccs3)c2C#N)cc1,33.0*,-10.8,44.7*,568.4,7.2,19.6
O=C(/C=C/c1cnc2ccccc2n1)NC12CC3CC(CC(C3)C1)C2,-4.2,-2.8,2.6,264.2,.,.
COc1ccc(/C=C/c2nc3cc(-c4ccccc4)ccc3o2)cc1O,38.7*,9.7,45.2*,402.2,50.0*,29.2*
